Results reported in ChEMBL document CHEMBL1155459, “On-bead screening of a combinatorial fumaric acid derived peptide library yields antiplasmodial cysteine protease inhibitors with unusual peptide sequences” (J Med Chem, 2009).
Peptide text beside a SMILES is read from it.

Legend:
[1] = Inhibition of Plasmodium falciparum falcipain-2 after 12 hrs by fluorescence spectroscopy-based on-bead assay; parameters: concentration or dose not given beside the values; details: concentration not given here
Method in brief: (§1)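 Library members on resin (PEGA, theoretical loading 0.40 mmol/g; added as DMSO suspension, 0.64 mM final inhibitor) preincubated with enzyme 12 h, then Cbz-Phe-Arg-AMC 40 μM added; AMC release followed by fluorescence (ex 380/em 460 nm). Kinetics compared with inhibitor-free amino-PEGA resin.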

[2] = molecular target: Rhodesain (Trypanosoma brucei rhodesiense) (UniProt Q95PM0); experiment: Inhibition of Trypanosoma brucei rhodesiense rhodesain after 12 hrs by fluorescence spectroscopy-based on-bead assay; parameters: concentration or dose not given beside the values; details: concentration not given here; method in brief: as §1
Rhodesain (Trypanosoma brucei rhodesiense), sequence (Q95PM0 1-450): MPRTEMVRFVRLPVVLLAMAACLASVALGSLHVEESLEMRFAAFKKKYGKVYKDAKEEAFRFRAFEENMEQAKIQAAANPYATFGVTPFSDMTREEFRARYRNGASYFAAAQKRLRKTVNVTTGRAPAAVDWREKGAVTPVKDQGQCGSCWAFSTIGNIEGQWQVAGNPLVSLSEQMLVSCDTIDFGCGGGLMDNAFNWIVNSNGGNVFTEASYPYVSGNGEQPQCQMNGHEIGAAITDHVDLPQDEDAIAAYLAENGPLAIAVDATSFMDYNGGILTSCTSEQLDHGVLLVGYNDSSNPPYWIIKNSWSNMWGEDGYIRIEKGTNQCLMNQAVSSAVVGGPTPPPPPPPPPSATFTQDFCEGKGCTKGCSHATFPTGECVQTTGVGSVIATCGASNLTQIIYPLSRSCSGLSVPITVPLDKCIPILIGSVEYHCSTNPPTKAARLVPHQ

SMILES	inhibition [1]	inhibition [2]
CC(=O)NC[C@H](NC(=O)/C=C/C(=O)N[C@@H](C)C(=O)NCC(=O)N[C@@H](Cc1ccccc1)C(=O)O)C(=O)N[C@@H](Cc1ccccc1)C(=O)N[C@@H](C)C(=O)N[C@H](C(N)=O)C(C)C (HELM PEPTIDE1{[C[C@H](NC(=O)/C=C/C(=O)[*:2])C(=O)NCC(=O)N[C@@H](Cc1ccccc1)C(=O)O].[O=C([C@H](CN[*:3])N[*:1])[*:2]].F.A.V.[am]}|PEPTIDE2{[ac]}$PEPTIDE1,PEPTIDE2,2:R3-1:R2$$$V2.0)	13%	17%
CC[C@H](C)[C@H](NC(=O)[C@H](CCC(N)=O)NC(=O)/C=C/C(=O)NCC(=O)NCC(=O)N[C@@H](Cc1ccccc1)C(=O)O)C(=O)N[C@@H](C)C(=O)N[C@H](C(N)=O)C(C)C (HELM PEPTIDE1{[O=C(/C=C/C(=O)[*:2])NCC(=O)NCC(=O)N[C@@H](Cc1ccccc1)C(=O)O].Q.I.A.V.[am]}$$$$V2.0)	38%	38%
CC(C)C[C@H](NC(=O)[C@H](Cc1ccccc1)NC(=O)[C@H](Cc1ccccc1)NC(=O)/C=C/C(=O)NCC(=O)NCC(=O)N[C@@H](Cc1ccccc1)C(=O)O)C(=O)N[C@H](C(N)=O)C(C)C (HELM PEPTIDE1{[O=C(/C=C/C(=O)[*:2])NCC(=O)NCC(=O)N[C@@H](Cc1ccccc1)C(=O)O].F.F.L.V.[am]}$$$$V2.0)	41%	52%
CC(C)C[C@H](NC(=O)[C@@H](NC(=O)[C@H](C)NC(=O)/C=C/C(=O)N[C@@H](C)C(=O)NCC(=O)N[C@@H](Cc1ccccc1)C(=O)O)C1CCCCC1)C(=O)N[C@H](C(N)=O)C(C)C (HELM PEPTIDE1{[C[C@H](NC(=O)/C=C/C(=O)[*:2])C(=O)NCC(=O)N[C@@H](Cc1ccccc1)C(=O)O].A.[O=C([C@@H](N[*:1])C1CCCCC1)[*:2]].L.V.[am]}$$$$V2.0)	43%	59%
CC(C)C[C@H](NC(=O)[C@H](CC(N)=O)NC(=O)/C=C/C(=O)NCC(=O)NCC(=O)N[C@@H](Cc1ccccc1)C(=O)O)C(=O)N[C@H](C(=O)N[C@H](C(N)=O)C(C)C)C(C)C (HELM PEPTIDE1{[O=C(/C=C/C(=O)[*:2])NCC(=O)NCC(=O)N[C@@H](Cc1ccccc1)C(=O)O].N.L.V.V.[am]}$$$$V2.0)	48%	52%
CC(=O)NC[C@H](NC(=O)/C=C/C(=O)NCC(=O)NCC(=O)N[C@@H](Cc1ccccc1)C(=O)O)C(=O)N[C@@H](CC(C)C)C(=O)N[C@H](C(=O)N[C@H](C(N)=O)C(C)C)C(C)C (HELM PEPTIDE1{[O=C(/C=C/C(=O)[*:2])NCC(=O)NCC(=O)N[C@@H](Cc1ccccc1)C(=O)O].[O=C([C@H](CN[*:3])N[*:1])[*:2]].L.V.V.[am]}|PEPTIDE2{[ac]}$PEPTIDE1,PEPTIDE2,2:R3-1:R2$$$V2.0)	41%	54%
CC(C)C[C@H](NC(=O)[C@H](Cc1ccccc1)NC(=O)/C=C/C(=O)NCC(=O)NCC(=O)N[C@@H](Cc1ccccc1)C(=O)O)C(=O)N[C@@H](C)C(=O)N[C@H](C(N)=O)C(C)C (HELM PEPTIDE1{[O=C(/C=C/C(=O)[*:2])NCC(=O)NCC(=O)N[C@@H](Cc1ccccc1)C(=O)O].F.L.A.V.[am]}$$$$V2.0)	45%	71%
CC(C)C[C@H](NC(=O)[C@H](CCC(N)=O)NC(=O)/C=C/C(=O)NCC(=O)NCC(=O)N[C@@H](Cc1ccccc1)C(=O)O)C(=O)N[C@H](C(=O)N[C@H](C(N)=O)C(C)C)C(C)C (HELM PEPTIDE1{[O=C(/C=C/C(=O)[*:2])NCC(=O)NCC(=O)N[C@@H](Cc1ccccc1)C(=O)O].Q.L.V.V.[am]}$$$$V2.0)	54%	54%
CC(C)[C@H](NC(=O)[C@H](C)NC(=O)[C@@H](NC(=O)[C@H](C)NC(=O)/C=C/C(=O)NCC(=O)NCC(=O)N[C@@H](Cc1ccccc1)C(=O)O)C1CCCCC1)C(N)=O (HELM PEPTIDE1{[O=C(/C=C/C(=O)[*:2])NCC(=O)NCC(=O)N[C@@H](Cc1ccccc1)C(=O)O].A.[O=C([C@@H](N[*:1])C1CCCCC1)[*:2]].A.V.[am]}$$$$V2.0)	31%	26%
